NF-kB neuron act: compounds increasing NF-kB expression in human neuronal cells. 190,000 tested, 1.6% active. NF-kB reporter expression; hits give high values. AID 1239. fold change at 12.5 µM; in the data active = fold change above about 3.3
APP 5'UTR act: APP 5'UTR luciferase reporter activation. SH-SY5Y APP 5'UTR luciferase reporter, luminescence; zero percent = DMSO vehicle wells. activation, % at 2 µM. 190,000 tested, 1% active;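 active = activation above a set limit, based on mean plus 3 SD of controls, cut at about 140% in these data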
STAT1 inh: reduces IFN-gamma driven STAT1 reporter signal; AID 920; NIH 3T3 STAT1-luciferase reporter, luminescence; 200,000 tested, 0.35% active; inhibition, % at 5.5 µM;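 active = inhibition above a set limit, the mean inhibition across all tested compounds plus 3 SD, cut at about 34% in these data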
STAT3 blocker: reduces IL-6 driven STAT3 reporter signal. 190,000 tested, 0.89% active. AID 862. U3A cells, IL-6 STAT3-luciferase reporter, luminescence; host cell line lacks STAT1. inhibition, % at 5.5 µM;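 active = inhibition above the mean inhibition across all screened compounds plus 3 SD, cut at about 44% in these data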
STAT3 activator: STAT3 signaling activation; U3A cells, IL-6 STAT3-luciferase reporter, luminescence; 100% = signal with IL-6 EC80 alone; 190,000 tested, 0.91% active; activation (% of control), % at 5.6 µM;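 active = activation above the screen-wide mean of compound activation plus 3 SD, cut at about 130% in these data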
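Assay system – human STAT1-deficient U3A cells with stable STAT3-luciferase reporter · Also added – IL-6 (33 ng/mL) · Schedule – compound 1 h, then IL-6 6 h at 37 °C · Technique – reporter luminescence signal · Evaluation – % activation versus median of IL-6-stimulated wells · Benchmarks – IL-6-only wells as 100% reference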
STAT1 activator: activators of IFN-gamma induced STAT1 signaling | NIH 3T3 STAT1-luciferase reporter, luminescence; 100% = IFN-gamma alone, no compound | activation (% of control), % at 5.5 µM | 200,000 tested, 2.6% active | AID 932;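 active = activation above the screen-wide mean activation plus 3 SD, cut at about 130% in these data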
Each line names hits and unclear results; the compound was inactive in the other large screens. Compounds with a hit are over-represented: about 4.9% of the library has one in this group of screens.

O=c1cc(O)c(-c2ccccc2Cl)c(Cl)[nH]1	none
CCOC(=O)c1sc2nc3n(c(=O)c2c1C)CCCCC3	STAT1 activator 133
Cc1ccc2oc(-c3cccc(NC(=O)Cc4cccs4)c3)nc2c1	none
COc1ccc(NC(=O)c2ccc(-c3ccccc3Cl)o2)cc1	STAT1 activator 129.9
O=[N+]([O-])c1ccc(-c2nc(=S)c3c(o2)CCCC3)cc1	none
COc1ccc(NC(=S)c2ccncc2)cc1	none
O=c1c2c3c(sc2ncn1/N=C/c1cccnc1)CCCC3	STAT1 activator 138.6
O=C1N/C(=C/c2ccc(N3CCOCC3)o2)C(=O)N1c1ccccc1	NF-kB neuron act 6.2
Cc1ccccc1CSc1nc(C(C)(C)C)cc(=O)[nH]1	none
COc1cccc2sc(N(C)c3ccccc3)nc12	NF-kB neuron act 5.75, APP 5'UTR act 218.0, STAT1 activator 150.2
COc1ccc(CCC(=O)NNC(=S)Nc2cccc(C(C)=O)c2)cc1	none
CCOC(=O)CN1C(=O)C2(OCCCO2)c2ccccc21	none
Cc1cc(NC(=O)/C=C/c2ccccc2Cl)no1	STAT1 activator 135
CCc1ccccc1NC(=O)CCc1nc(-c2cccs2)no1	none
O=C(Nc1ccccn1)c1cc2ccccc2o1	STAT1 inh 53, STAT3 blocker 89
O=[N+]([O-])c1cc(CN2CCN(c3ccccc3)CC2)c(O)c2ncccc12	none
CCOC(=O)c1ccccc1NC(=O)CN(c1ccc(OCC)cc1)S(C)(=O)=O	none
Cc1ccc(NC(=O)c2cc(-c3cccs3)on2)cc1C	STAT1 activator 146
Cc1cc(SCC(=O)N(C)CC(=O)Nc2ccc(F)cc2)nc2ccccc12	none
O=C(NC1=NCCS1)c1ccc(Br)s1	STAT1 activator 138
Cc1ccc(C(=O)CSc2nnc3ccccn23)c(C)c1	NF-kB neuron act 4.08, APP 5'UTR act 167.4
COc1ccc([N+](=O)[O-])cc1N(CC(=O)NCCCOC(C)C)S(C)(=O)=O	none
O=C(c1cc2ccccc2oc1=O)N(Cc1ccccc1)Cc1ccc2c(c1)OCO2	STAT3 activator 135
O=C(c1ccc2c(c1)OCCCO2)c1cccs1	NF-kB neuron act 4, APP 5'UTR act 140
Cc1cc(C(=O)Nc2nc3c(s2)CCCC3)no1	NF-kB neuron act 5.12, APP 5'UTR act 151.6, STAT1 activator 138.8
COc1ccc(C2CC(=O)Oc3c2c(=O)n(C)c2ccccc32)c(OC)c1OC (configuration not stated)	none
Cc1ccc(NC(=O)c2ccccc2O)cc1	NF-kB neuron act 6
O=c1[nH]c(SCc2ccccc2)nc2[nH]ncc12	none
CCOC(=O)c1c(C)n(C)c2ccc(OC(=O)c3ccc(N4C(=O)CCC4=O)cc3)cc12	none
COc1ccc(-c2csc(=Nc3c(C)n(C)n(-c4ccccc4)c3=O)n2C(C)(C)C)cc1	none
Cc1ccc2sc(NC(=O)CSc3nc(C)cc(C)c3C#N)nc2c1	NF-kB neuron act 6.54
Cc1nn(-c2ccccc2)c2c1C(c1ccccc1)C(C#N)=C(N)O2 (configuration not stated)	none
COC(=O)c1ccc(Oc2nc(NC(C)(C)C)nc(N3CCOCC3)n2)cc1	none
CCOC(=O)Cn1c2c(c(=N)c3c1CCC3)CCC2	none
O=C(Nc1ccc(Br)cn1)c1cccc(-c2cc3ccccc3oc2=O)c1	STAT1 activator 144
Cc1cc(C(=O)COC(=O)c2ccc(Br)o2)c(C)n1C	NF-kB neuron act 3.96, STAT1 activator 135.0
c1ccc(-c2nc(CSc3n[nH]c(-c4cccs4)n3)cs2)cc1	none
CCC1(CC)NC(=O)N(CC(=O)OCC(=O)Nc2ccc(F)c(F)c2F)C1=O	none (no result: NF-kB neuron act)
Cc1ccc(SCC(=O)c2c(C)nc3cc(C)ccn23)cc1	NF-kB neuron act 3.5
Oc1ccc(Cl)cc1CNc1ccc(Br)cn1	NF-kB neuron act 4.88
CCCC(=O)N=C1SC2CS(=O)(=O)CC2N1c1ccc(-c2nc3ccc(C)cc3s2)cc1 (configuration not stated)	STAT1 activator 131
CC(=O)NCCCC(=O)NN1C(=S)N(Cc2ccccc2)C(=O)C1CC(=O)Nc1cccc(C)c1 (configuration not stated)	none
O=C(NCCc1ccccc1)NC1CCCCC1	NF-kB neuron act 3.4
Cc1cc(N2CCOCC2)ccc1/C=C1\SC(=O)N(C(C)C)C1=O	none
O=C(CSc1ncnc2c1cnn2CCO)Nc1cccc(C(F)(F)F)c1	none
Cn1cnnc1SCc1ccc(C(=O)N=Nc2c(O)n(C)c3ccccc23)cc1	none
CCc1ccc2oc(-c3cc(N)ccc3O)nc2c1	NF-kB neuron act 4, APP 5'UTR act 187
COc1ccc(Cc2noc(CN3CCCN(Cc4ccc(F)cc4)CC3)n2)cc1OC	none
Cc1nc2ccc([N+](=O)[O-])cc2nc1C	none
O=C(N/N=C/c1cn(-c2ccccc2)nc1-c1cc2ccccc2o1)c1ccccc1Br	APP 5'UTR act 187.5
NC(=O)CSc1nc(C2CC2)nc2sc3c(c12)CCCC3	NF-kB neuron act 3.84, APP 5'UTR act 139.8, STAT1 activator 149.7
Cc1cc(C)cc(N(C(=O)CNC(=O)c2cccs2)C(C(=O)NC2CCCC2)c2cccnc2)c1 (configuration not stated)	STAT1 inh 36
Cc1nnsc1NC(=O)OCc1ccc(C(C)(C)C)cc1	STAT3 blocker 65
COc1cccc(C(=O)/C=C/Nc2ccc(S(=O)(=O)Nc3cnc4ccccc4n3)cc2)c1	STAT1 activator 137
COc1cccc(OCCSc2nnc3sc4ccccc4n23)c1	none
COc1ccc2oc3cc(C)[n+]([O-])c(-c4ccc(C)cc4)c3c2c1	none
O=C(c1ccc(Cl)s1)N1CCOCC1	none
Cc1cc(C(=O)N2CCc3ccccc32)c2cc(F)ccc2n1	none
CCN(CC)C(=S)SCC(=O)c1c(C)[nH]c2ccccc12	none
Cc1ccc(NC(=O)CCn2ccc([N+](=O)[O-])n2)nc1	none
COc1ccc(CCNC(=O)Cn2cnc3scc(-c4ccccc4)c3c2=O)cc1OC	none
Cc1ccc(S(=O)(=O)N2CCCCC2)c(C)c1NS(C)(=O)=O	none (no result: NF-kB neuron act)
CCc1ccc(NC(=O)c2cnc3n(c2=O)CCS3)cc1	STAT1 activator 130.8
O=C(/C=C/c1ccccc1F)c1cccc([N+](=O)[O-])c1	none
COc1cccc(C(=O)/C=C/Nc2ccc(S(=O)(=O)Nc3ncccn3)cc2)c1	STAT1 activator 139
O=c1c(Cc2c(F)cccc2Cl)c(O)ccn1CC1CCCO1 (configuration not stated)	none
CCOc1ccc(N2Cc3ncccc3C2=O)cc1	STAT1 activator 140
Cc1noc(/C=C/Nc2ccc(F)cc2F)c1[N+](=O)[O-]	NF-kB neuron act 6.93, APP 5'UTR act 173.0, STAT1 activator 146.6
O=C(/C(=C/c1ccc(Cl)cc1)c1nc2ccccc2[nH]1)c1cccs1	none
O=C(Nc1cccnc1)c1cc(-c2ccccc2)on1	none
Cc1ccc(N/C=C/C(=O)c2cccs2)cc1	APP 5'UTR act 214, STAT1 inh 83, STAT3 blocker 98
Cc1cc(C(F)(F)F)nc(SCCN2CCOCC2)c1C#N	none

Source: PubChem BioAssay
